The values below come from ChEMBL document CHEMBL1134664, “Influence of polyamine architecture on the transport and topoisomerase II inhibitory properties of polyamine DNA-intercalator conjugates” (J Med Chem, 2001).

Assay [1] relates to L1210. The assay can be described thus: Cytotoxicity against murine leukemia (L1210) cells was determined at 94h. Type of assay: functional, cell-based. The note with it: Mus musculus, L1210, 94 h. Summed up: (§1)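 L1210 murine leukemia cells in early to mid log phase (under 5% trypan blue positive before the start) were grown at 37 °C in 5% CO2 in 96-well plates with increasing drug concentrations for the stated time. A methotrexate positive control was included in every trial. Viability was read by colorimetric NAD(P)H-dependent formazan production, and the IC50 was taken from this.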

Assay [2] relates to L1210. The assay can be described thus: Cytotoxicity against murine leukemia (L1210) cells was determined at 47h. Type of assay: functional, cell-based. The following applies: Mus musculus, L1210, 47 h. The method, boiled down: as §1

Some results are limits rather than exact numbers.

With `NCCCCN(CCCN)CCCCCNc1c2ccccc2nc2ccccc12`, the IC50 in the assay with L1210 [1] and in the assay with L1210 [2] was above 100 µM each time.

Take `NCCCCN(CCCN)CCCCNCc1c2ccccc2cc2ccccc12`: the values for the IC50 in the assay with L1210 [1] and with L1210 [2] were 6 µM and 13 µM, respectively.

For the compound `NCCCN(CCCCNCc1c2ccccc2cc2ccccc12)CCCCN(CCCN)CCCCNCc1c2ccccc2cc2ccccc12`, the values for the IC50 in the assay with L1210 [1] and in the assay on L1210 [2] were 61 µM and 44 µM, respectively.

As for `NCCCCN(CCCN)CCCCNc1c2ccccc2nc2ccccc12`, the IC50 in the assay with L1210 [1] was 55 µM; in the assay with L1210 [2], 75 µM.

Regarding `CCCCNc1c2ccccc2nc2ccccc12`, the IC50 with L1210 [1] and with L1210 [2] was 2 µM in each case.

Turning to `NCCCN(CCCCCNCc1c2ccccc2cc2ccccc12)CCCCN(CCCN)CCCCCNCc1c2ccccc2cc2ccccc12`, the IC50 worked out at 25 µM in the assay with L1210 [1] and 18 µM in the assay on L1210 [2].

As to `NCCCNCCCCN(CCCN)CCCCNc1ccnc2cc(Cl)ccc12`, the IC50 in the assay on L1210 [1] and in the assay on L1210 [2] was above 100 µM each time.

As to `NCCCN(CCCCCNc1c2ccccc2nc2ccccc12)CCCCN(CCCN)CCCCCNc1c2ccccc2nc2ccccc12`, the IC50 with L1210 [1] worked out at 23 µM; in the assay on L1210 [2], 17 µM.

Turning to `NCCCNCCCCN(CCCN)CCCCNc1c2ccccc2nc2ccccc12`, the results for the IC50 with L1210 [1] and in the assay with L1210 [2] were 17 µM and 23 µM, respectively.

In the case of `NCCCN(CCCCNc1c2ccccc2nc2ccccc12)CCCCN(CCCN)CCCCNc1c2ccccc2nc2ccccc12`, the IC50 in the assay with L1210 [1] is 74 µM; in the assay on L1210 [2], 40 µM.

As to `NCCCCN(CCCN)CCCCCNCc1c2ccccc2cc2ccccc12`, the half-maximal inhibitory concentration (IC50) with L1210 [1] was determined as 5 µM; with L1210 [2] it was 7 µM.

One may read the IC50 as the midpoint of a concentration-inhibition curve. The low end stands for greater potency in that assay, the high end for weaker potency in that assay.
